# Experimental data: ChEMBL document CHEMBL5046302, “Identification and Evaluation of Brominated Carbazoles as a Novel Antibiotic Adjuvant Scaffold in MRSA” (2022)
# Activity calls are given as the source filed them. The calls are words filed in the database; no cut-off is given here.
# Columns and labels:
# Format in all cases: functional
# Staphylococcus aureus [1] = assay: Potentiation of oxacillin induced antibacterial activity against methicillin-resistant Staphylococcus aureus USA100 assessed as oxacillin MIC at 50 uM after 18 hrs by CLSI protocol based broth microdilution assay
# Staphylococcus aureus [2] = assay: Potentiation of cefoxitin induced antibacterial activity against methicillin-resistant Staphylococcus aureus USA100 assessed as cefoxitin MIC at 50 uM after 18 hrs by CLSI protocol based broth microdilution assay
# Staphylococcus aureus [3] = assay: Potentiation of methicillin induced antibacterial activity against methicillin-resistant Staphylococcus aureus USA300 assessed as methicillin MIC at 50 uM after 18 hrs by CLSI protocol based broth microdilution assay
# Staphylococcus aureus [4] = assay: Potentiation of methicillin induced antibacterial activity against methicillin-resistant Staphylococcus aureus COL assessed as methicillin MIC at 50 uM after 18 hrs by CLSI protocol based broth microdilution assay
# Staphylococcus aureus [5] = assay: Potentiation of ampicillin induced antibacterial activity against methicillin-resistant Staphylococcus aureus ATCC 43300 assessed as fold change in ampicillin MIC at 50 uM after 18 hrs by CLSI protocol based broth microdilution assay
# Staphylococcus aureus [6] = assay: Potentiation of ceftazidime induced antibacterial activity against methicillin-resistant Staphylococcus aureus ATCC 43300 assessed as fold change in ceftazidime MIC at 50 uM after 18 hrs by CLSI protocol based broth microdilution assay
# Staphylococcus aureus [7] = assay: Potentiation of oxacillin induced antibacterial activity against methicillin-resistant Staphylococcus aureus USA 100 assessed as fold change in oxacillin MIC at 50 uM after 18 hrs by CLSI protocol based broth microdilution assay
# Staphylococcus aureus [8] = assay: Potentiation of ceftazidime induced antibacterial activity against methicillin-resistant Staphylococcus aureus USA300 assessed as fold change in ceftazidime MIC at 50 uM after 18 hrs by CLSI protocol based broth microdilution assay
# Staphylococcus aureus [9] = assay: Potentiation of cefoxitin induced antibacterial activity against methicillin-resistant Staphylococcus aureus ATCC 43300 assessed as fold change in cefoxitin MIC at 50 uM after 18 hrs by CLSI protocol based broth microdilution assay
# Staphylococcus aureus [10] = assay: Potentiation of oxacillin induced antibacterial activity against methicillin-resistant Staphylococcus aureus USA300 assessed as oxacillin MIC at 50 uM after 18 hrs by CLSI protocol based broth microdilution assay
# Staphylococcus aureus [11] = assay: Potentiation of oxacillin induced antibacterial activity against methicillin-resistant Staphylococcus aureus assessed as fold decrease in blaI gene expression at 50 uM by RT-qPCR analysis
# Outline: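 Fold dampening is the relative mRNA level of the gene, normalised to 16S rRNA, in oxacillin-treated cells divided by that in cells cotreated with oxacillin plus carbazole. Carbazole was used at 25 or 50 μM, as given in each line.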
# Staphylococcus aureus [12] = assay: Upregulation of mecA gene expression in methicillin-resistant Staphylococcus aureus USA100 at 50 uM by RT-PCR method
# Staphylococcus aureus [13] = assay: Potentiation of oxacillin induced antibacterial activity against methicillin-resistant Staphylococcus aureus USA300 harboring stk1 deletion mutant co-transfected with a plasmid bearing stk1 assessed as oxacillin MIC at 50 uM after 18 hrs by CLSI protocol based broth microdilution assay
# Outline: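 Oxacillin MIC by broth microdilution in the USA300 Δstk1 strain complemented with plasmid-borne stk1, with stk1 expression induced. Tested with and without carbazole at 50 μM. Fold change in MIC is taken relative to oxacillin alone.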
# Staphylococcus aureus [14] = assay: Potentiation of oxacillin induced antibacterial activity against methicillin-resistant Staphylococcus aureus USA300 harboring stk1 deletion mutant assessed as oxacillin MIC at 50 uM after 18 hrs by CLSI protocol based broth microdilution assay
# Staphylococcus aureus [15] = assay: Upregulation of mecA gene expression in methicillin-resistant Staphylococcus aureus ATCC 43300 at 50 uM by RT-PCR method
# Staphylococcus aureus [16] = assay: Potentiation of methicillin induced antibacterial activity against methicillin-resistant Staphylococcus aureus USA100 assessed as fold change in methicillin MIC at 25 uM after 18 hrs by CLSI protocol based broth microdilution assay
# Staphylococcus aureus [17] = assay: Potentiation of oxacillin induced antibacterial activity against methicillin-resistant Staphylococcus aureus COL assessed as oxacillin MIC at 25 uM after 18 hrs by CLSI protocol based broth microdilution assay
# Staphylococcus aureus [18] = assay: Potentiation of ampicillin induced antibacterial activity against methicillin-resistant Staphylococcus aureus USA300 assessed as fold change in ampicillin MIC at 25 uM after 18 hrs by CLSI protocol based broth microdilution assay
# Staphylococcus aureus [19] = assay: Potentiation of methicillin induced antibacterial activity against methicillin-resistant Staphylococcus aureus USA100 assessed as methicillin MIC at 25 uM after 18 hrs by CLSI protocol based broth microdilution assay
# Staphylococcus aureus [20] = assay: Upregulation of mecA gene expression in methicillin-resistant Staphylococcus aureus ATCC 43300 at 25 uM by RT-PCR method
# Staphylococcus aureus [21] = assay: Potentiation of methicillin induced antibacterial activity against methicillin-resistant Staphylococcus aureus USA300 assessed as fold change in methicillin MIC at 25 uM after 18 hrs by CLSI protocol based broth microdilution assay
# Staphylococcus aureus [22] = assay: Upregulation of mecA gene expression in methicillin-resistant Staphylococcus aureus COL at 25 uM by RT-PCR method
# Staphylococcus aureus [23] = assay: Potentiation of oxacillin induced antibacterial activity against methicillin-resistant Staphylococcus aureus USA300 harboring stk1 deletion mutant assessed as fold change in oxacillin MIC at 25 uM after 18 hrs by CLSI protocol based broth microdilution assay
# Staphylococcus aureus [24] = assay: Potentiation of oxacillin induced antibacterial activity against methicillin-resistant Staphylococcus aureus USA300 harboring stk1 deletion mutant assessed as oxacillin MIC at 25 uM after 18 hrs by CLSI protocol based broth microdilution assay
# Staphylococcus aureus [25] = assay: Potentiation of ampicillin induced antibacterial activity against methicillin-resistant Staphylococcus aureus ATCC 43300 assessed as fold change in ampicillin MIC at 25 uM after 18 hrs by CLSI protocol based broth microdilution assay
# Staphylococcus aureus [26] = assay: Potentiation of cefoxitin induced antibacterial activity against methicillin-resistant Staphylococcus aureus USA300 assessed as fold change in cefoxitin MIC at 25 uM after 18 hrs by CLSI protocol based broth microdilution assay
# Staphylococcus aureus [27] = assay: Potentiation of oxacillin induced antibacterial activity against methicillin-resistant Staphylococcus aureus ATCC 43300 assessed as oxacillin MIC at 25 uM after 18 hrs by CLSI protocol based broth microdilution assay
# Staphylococcus aureus [28] = assay: Potentiation of ceftazidime induced antibacterial activity against methicillin-resistant Staphylococcus aureus ATCC 43300 assessed as fold change in ceftazidime MIC at 25 uM after 18 hrs by CLSI protocol based broth microdilution assay
# Staphylococcus aureus [29] = assay: Upregulation of blaZ gene expression in methicillin-resistant Staphylococcus aureus ATCC 43300 at 25 uM by RT-PCR method
# Staphylococcus aureus [30] = assay: Potentiation of oxacillin induced antibacterial activity against methicillin-resistant Staphylococcus aureus USA100 assessed as fold change in oxacillin MIC at 25 uM after 18 hrs by CLSI protocol based broth microdilution assay
# Staphylococcus aureus [31] = assay: Potentiation of ceftazidime induced antibacterial activity against methicillin-resistant Staphylococcus aureus USA100 assessed as fold change in ceftazidime MIC at 25 uM after 18 hrs by CLSI protocol based broth microdilution assay
smiles,measurement,setting,value
Brc1ccc2[nH]c3ccc(Br)cc3c2c1,MIC,Staphylococcus aureus [1],128 µg/mL
same,MIC,Staphylococcus aureus [2],64 µg/mL
same,MIC,Staphylococcus aureus [3],8 µg/mL
same,MIC,Staphylococcus aureus [4],1020 µg/mL
same,fold change (FC),Staphylococcus aureus [5],1
same,fold change (FC),Staphylococcus aureus [6],1
same,fold change (FC),Staphylococcus aureus [7],4
same,fold change (FC),Staphylococcus aureus [8],1
same,fold change (FC),Staphylococcus aureus [9],2
same,MIC,Staphylococcus aureus [10],16 µg/mL
Brc1cccc2c1[nH]c1ccccc12,MIC,Staphylococcus aureus [1],0.5 µg/mL
same,MIC,Staphylococcus aureus [2],16 µg/mL
same,MIC,Staphylococcus aureus [3],8 µg/mL
same,MIC,Staphylococcus aureus [4],1020 µg/mL
same,fold change (FC),Staphylococcus aureus [5],8
same,fold change (FC),Staphylococcus aureus [6],2
same,fold change (FC),Staphylococcus aureus [7],512
same,fold change (FC),Staphylococcus aureus [11],1.36
same,Activity,Staphylococcus aureus [12],inactive
same,MIC,Staphylococcus aureus [13],1 µg/mL
same,MIC,Staphylococcus aureus [14],0.25 µg/mL
same,Activity,Staphylococcus aureus [15],inactive
same,fold change (FC),Staphylococcus aureus [8],1
same,fold change (FC),Staphylococcus aureus [9],4
same,MIC,Staphylococcus aureus [10],16 µg/mL
Brc1cccc2[nH]c3ccccc3c12,fold change (FC),Staphylococcus aureus [16],16
same,MIC,Staphylococcus aureus [17],512 µg/mL
same,fold change (FC),Staphylococcus aureus [18],4
same,MIC,Staphylococcus aureus [19],32 µg/mL
same,Activity,Staphylococcus aureus [20],inactive
same,fold change (FC),Staphylococcus aureus [21],4
same,Activity,Staphylococcus aureus [22],inactive
same,fold change (FC),Staphylococcus aureus [23],1
same,MIC,Staphylococcus aureus [24],0.25 µg/mL
same,fold change (FC),Staphylococcus aureus [25],2
same,fold change (FC),Staphylococcus aureus [26],4
same,MIC,Staphylococcus aureus [27],4 µg/mL
same,fold change (FC),Staphylococcus aureus [28],2
same,Activity,Staphylococcus aureus [29],inactive
same,fold change (FC),Staphylococcus aureus [30],16
same,fold change (FC),Staphylococcus aureus [31],1
